High-throughput results as filed in PubChem BioAssay.
Most compounds without a hit are left out; they make up all but 2.4% or so of the library.
PREPL inhibitor = PREPL enzyme inhibitors, primary screen, biochemical, fluorescence polarization | recombinant PREPL, fluorescence polarization activity-based probe | inhibition, % at 5.96 µM | 320,000 compounds, 0.68% hits | AID 2751, 2010; in the data active = inhibition above about 43%;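 also: 0% = enzyme with DMSO and 100% = wells lacking enzyme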
HNF4A DNA FP = change in binding of human HNF4A to DNA, primary screen, biochemical, fluorescence polarization, FITC-DNA; 1 h; Hepatocyte nuclear factor 4-alpha (Homo sapiens), P41235; activity change, % at 10 µM; 360,000 compounds, 0.3% hits; in the data active = activity change above about 30%, passing the limit was not always enough
Rpn11 block = Rpn11 (PSMD14) deubiquitinase inhibitors, primary screen, biochemical, fluorescence polarization, uHTS. 26S proteasome non-ATPase regulatory subunit 14 (Homo sapiens), O00487. human 26S proteasome, Ub4-pepOG fluorescence polarization; 20S core pre-blocked with epoxomicin. inhibition, % at 20 µM. 360,000 compounds, 0.59% hits. AID 588493, 2011;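 active = inhibition at 20 µM, scaled to each plate's controls, above about 33%, limit read from the data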
Target sequence (O00487 whole entry, looked up): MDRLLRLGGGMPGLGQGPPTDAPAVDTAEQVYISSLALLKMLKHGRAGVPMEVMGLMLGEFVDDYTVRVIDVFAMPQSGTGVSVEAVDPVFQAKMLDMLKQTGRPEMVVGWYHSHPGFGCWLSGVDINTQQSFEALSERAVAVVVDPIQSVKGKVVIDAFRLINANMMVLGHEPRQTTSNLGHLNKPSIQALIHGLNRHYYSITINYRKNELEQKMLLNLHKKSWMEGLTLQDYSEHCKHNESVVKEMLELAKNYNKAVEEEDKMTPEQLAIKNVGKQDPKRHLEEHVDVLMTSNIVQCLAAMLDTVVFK
TbMetRS inhib = T. brucei MetRS inhibitors, primary screen, biochemical, luminescence. AID 624268, 2012. 360,000 compounds, 0.4% hits. purified T. brucei MetRS, ATP depletion, Kinase-Glo luminescence. inhibition, % at 11.9 µM;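 active = inhibition above a per-plate cutoff of the control wells' mean inhibition plus 3 SD, cut at about 5.5% in these data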;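 also: 0% = DMSO wells median and 100% = median of wells with control inhibitor compound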
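Material: parasite MetRS enzyme / Replication: singlicate, one well per compound / Signal: luminescence of leftover ATP / Schedule: 2 h aminoacylation at 25 °C after 15 min preincubation / Medium: HEPES-MgCl2-KCl buffer plus DTT, spermine, BSA, pyrophosphatase / Doses: 11.9 µM single point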
Neddylation inh = inhibitors of cullin neddylation, primary screen, biochemical, TR-FRET, uHTS, NAE and Ubc12; 360,000 compounds, 0.58% hits; AID 651699, 2012; NEDD8-conjugating enzyme Ubc12 (Homo sapiens) + NEDD8-activating enzyme E1 regulatory …; inhibition, % at 25 µM; in the data active = inhibition above about 36%
CSN inh = inhibitors of CSN-mediated cullin deneddylation, primary screen, biochemical, fluorescence polarization, uHTS; COP9 signalosome complex subunit 5 (Homo sapiens), Q92905; Purified CSN, SCF-Nedd8-OG deneddylation; inhibition, % at 12.5 µM; 360,000 compounds, 0.38% hits; AID 651999, 2013;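 active = pattern-corrected inhibition above about 35%, with an unprinted fluorescence ratio check between 0.5 and 1.5, limit read from the data, passing the limit was not always enough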;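 also: 0% = enzyme with substrate and 100% = substrate without enzyme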
Target sequence (Q92905 whole entry, looked up, one chain of several): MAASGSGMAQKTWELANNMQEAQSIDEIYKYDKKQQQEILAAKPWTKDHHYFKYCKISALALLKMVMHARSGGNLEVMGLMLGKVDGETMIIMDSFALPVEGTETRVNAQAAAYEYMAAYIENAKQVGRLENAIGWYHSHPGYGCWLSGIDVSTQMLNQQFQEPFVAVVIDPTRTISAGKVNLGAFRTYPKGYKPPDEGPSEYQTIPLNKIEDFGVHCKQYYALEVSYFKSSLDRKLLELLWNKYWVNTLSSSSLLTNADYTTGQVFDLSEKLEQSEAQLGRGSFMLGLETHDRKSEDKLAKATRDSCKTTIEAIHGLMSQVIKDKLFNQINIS
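Assay system: purified human Csn5 enzyme expressed in HEK293T cells; measure: % inhibition; also added: SCFSkp2-Nedd8OG substrate at 10 nM final; technique: fluorescence polarization; times: reaction 90 min, room temperature; medium: Tris buffer pH 7.5, NaCl, DTT, Tween-20, trehalose, ovalbumin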
Tb MetRS conf = T. brucei MetRS inhibitors, confirmation, biochemical, luminescence; 1,400 compounds, 93% hits; inhibition, % at 11.9 µM; T. brucei MetRS enzyme, luminescence (ATP depletion); shares compounds with TbMetRS inhib; AID 624412, 2012; in the data active = inhibition above about 7%
Jurkat tox = Jurkat T cell cytotoxicity, cytotoxicity control for T. brucei MetRS inhibitor project, luminescence, high throughput. shares compounds with TbMetRS inhib. Jurkat cells viability, ATP luminescence. inhibition, % at 8.3 µM. 1,400 compounds, 12% hits; in the data active = inhibition above about 15%;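 also: 0% = vehicle and 100% = reference inhibitor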
Tb MetRS inh FP = T. brucei MetRS inhibitors, orthogonal assay for T. brucei MetRS inhibitor project, biochemical, fluorescence polarization; 1,400 compounds, 44% hits; inhibition, % at 11.9 µM; purified T. brucei MetRS; shares compounds with TbMetRS inhib; AID 651607, 2012; in the data active = inhibition above about 17%;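 also: 0% = vehicle wells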
Active calls of the source: *; . = no result given.

SMILES	PREPL inhibitor	HNF4A DNA FP	Rpn11 block	TbMetRS inhib	Neddylation inh	CSN inh	Tb MetRS conf	Jurkat tox	Tb MetRS inh FP
CN(C)CCNC(=O)c1ccc(COc2ccc(Cl)cc2Cl)cc1	-77	3	0	9.7*	-6	-1	16*	27*	13
CCOc1cc(/C=C2\SC(=Nc3ccc(CC)cc3)NC2=O)ccc1OCC(=O)O	19	5	2	1	-18	7	.	.	.
COC(=O)c1sc(-c2ccc(Cl)cc2)cc1NC(=O)CSCC(=O)O	7	3	-2	20*	-27	1	33*	-7	24*
CC(C)(C)C(=O)CSc1nc2ncc(Br)cc2[nH]1	10	-1	3	7.5*	-9	1	18*	-1	7
O=C(Cc1ccc(Br)cc1)NNC(=O)Nc1ccc(Cl)cc1	14	0	-12	17*	3	3	24*	5	17*
Cc1cc(Cl)ccc1OCCCC(=O)NNC(=O)c1ccccc1O	18	0	3	6.0*	25	-2	25*	11	22*
Cc1ccc(NC(=O)CCC(=O)OCc2ccc(Br)cc2)cc1	-7	0	-2	17*	-11	1	26*	-6	12
C=CCOC(=O)Nc1nc(CCNC(=O)OC(C)(C)C)c(C(=O)O)s1	.	2	.	0	5	-2	.	.	.
S=c1[nH]nc(-c2ccccc2)n1/N=C/C=C/c1ccco1	11	1	1	-1	-6	2	.	.	.
CCC(C)[C@H](NS(=O)(=O)c1ccc(C)cc1)C(=O)N1CCC(C(=O)N2CCC(C(=O)OC)CC2)CC1 (stereo partly specified)	3	8	-6	1	5	0	.	.	.
Cc1c(CCOC(=O)c2ccccc2)sc[n+]1CC(=O)c1ccc(Br)cc1	13	5	9	0	0	-3	.	.	.
O=C(CSc1nc2ccc(Cl)cc2[nH]1)c1c[nH]c2ccccc12	-12	1	8	15*	-35	3	20*	-1	25*
O=C(Cc1ccc(Cl)c(Cl)c1)Nc1cccc(S(=O)(=O)N2CCOCC2)c1	31	-2	2	59*	6	7	76*	0	65*
O=C1CC(N2CCC(c3nc4ccccc4o3)CC2)C(=O)N1c1cc(Cl)cc(Cl)c1 (stereo unspecified)	-19	1	-1	6.0*	6	-1	2	3	-6
CC/C(O)=C1\C(=O)CCCC1=NCc1nc2ccccc2[nH]1	6	-4	5	8.9*	1	4	16*	2	5
O=Cc1ccc(-c2ccc([N+](=O)[O-])cc2Cl)o1	.	5	2	6.5*	-38	-7	12*	-4	7
Cc1c(NS(=O)(=O)c2cccc(C(=O)NCc3cccc(Cl)c3)c2)c(=O)n(-c2ccccc2)n1C	.	1	4	18*	-7	2	43*	6	27*
O=C(NCCNc1ccnc2cc(Cl)ccc12)c1ccccc1F	-7	4	2	8.7*	0	8	13*	47*	10
CN1CCN(C(=O)c2ccc(COc3ccc(Cl)cc3Cl)cc2)CC1	16	-8	-3	9.9*	8	1	19*	8	2
C=CCn1c(SCC(=O)Nc2cc(C)on2)nc2c([nH]c3ccccc32)c1=O	2	0	-10	0	15	3	.	.	.
Cc1c(CCOC(=O)CC23CC4CC(CC(C)(C4)C2)C3)sc[n+]1CC(=O)c1ccccc1	26	1	4	-1	3	1	.	.	.
Cc1ccc(C(=O)N/C(=C\c2cccnc2)c2nc3ccccc3[nH]2)cc1	0	0	3	15*	14	1	35*	-4	11
O=S(=O)(Nc1nc2ccccc2nc1N1CCc2ccccc2C1)c1ccc(Cl)cc1	-2	5	8	-1	38	-1	.	.	.
CN(C)/C=C1\C(=O)ON=C1c1ccccc1	5	0	-2	-1	-13	-2	.	.	.
Cc1nnc(NCc2cccc(Cl)c2)c2ccccc12	-18	4	-4	12*	-9	1	19*	3	13
SMILES	PREPL inhibitor	HNF4A DNA FP	Rpn11 block	TbMetRS inhib	Neddylation inh	CSN inh	Tb MetRS conf	Jurkat tox	Tb MetRS inh FP
Cn1c(SCC(=O)c2ccccc2)nnc1-c1ccncc1	-2	-3	-10	0	5	0	.	.	.
Cc1ccc(S(=O)(=O)Nc2ccccc2N2CCCCC2)cc1	13	-2	-6	0	-15	-7	.	.	.
O=[N+]([O-])c1ccc(C[n+]2cccc3c4ccccc4ccc32)cc1	25	0	13	2	.	-2	.	.	.
Fc1ccccc1CSc1nc2ncc(Br)cc2[nH]1	9	2	-1	5.9*	-69	6	14*	-4	17*
O=C(O)CCN1C(=O)/C(=C2\C(=O)N(Cc3ccc(F)cc3)c3ccccc32)SC1=S	-1	-2	-1	0	-5	7	.	.	.
O=c1[nH]c(S)c(/C=C2\C=Nc3ccccc32)s1	12	-26	-51	3	-42	-1	.	.	.
CCOC(=O)C1CCN(Cc2nc3ccc([N+](=O)[O-])cc3c(=O)n2-c2ccc(OC)cc2OC)CC1	-1	-2	2	0	-34	0	.	.	.
COc1cc(NCC2COc3c(ccc(OC)c3OC)C2=O)c([N+](=O)[O-])cc1OC (stereo unspecified)	.	6	5	-1	-67	-3	.	.	.
COc1cccc(CNC(=O)CSc2nnc3c(n2)[nH]c2ccccc23)c1	7	-2	0	20*	-27	1	64*	5	35*
O=C(CCNC(=O)c1ccc(Br)cc1)OCc1ccccc1Cl	-22	-7	3	7.0*	10	4	34*	-4	19*
